Measurements reported in ChEMBL document CHEMBL1147105, “In vitro and in vivo activities of PD 0305970 and PD 0326448, new bacterial gyrase/topoisomerase inhibitors with potent antibacterial activities versus multidrug-resistant gram-positive and fastidious organism groups” (2007).

Legend:
Salmonella typhimurium = assay: Antibacterial activity against Salmonella enterica serovar Typhimurium; format: functional, Salmonella enterica subsp. enterica serovar Typhimurium
In short: (§1)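 Broth microdilution MIC following CLSI guidelines, in cation-adjusted Mueller-Hinton broth, incubated at 35°C. Recent clinical isolates and reference strains, with identity confirmed by automated and standard microbiological methods. Results reported as MIC range, MIC50 and MIC90.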

Hoylesella oralis = assay: Antibacterial activity against Prevotella oralis; format: functional
In short: (§2)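 Anaerobic broth microdilution MIC following CLSI guidelines, in supplemented Brucella broth. Run in an anaerobe chamber under 5% CO2, 5% H2 and 90% N2 at 35°C, and read after 48 h. Reported as MIC range, MIC50 and MIC90.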

Enterococcus faecalis [1] = assay: Antibacterial activity against VanB-resistant Enterococcus faecalis; format: functional
In short: (§3)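 Broth microdilution MIC per CLSI guidelines, incubated at 35°C. Cation-adjusted Mueller-Hinton broth for nonfastidious organisms and staphylococci. Streptococci tested in the same broth with 3% lysed horse blood. Anaerobes tested in supplemented Brucella broth inside an anaerobe chamber (5% CO2, 5% H2, 90% N2), read after 48 h. Strains were mainly recent clinical isolates with confirmed identity.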

[2] = system: Staphylococcus epidermidis; assay: Antibacterial activity against oxacillin-resistant Staphylococcus epidermidis; format: functional; in short: as §3
Bacteroides ovatus = assay: Antibacterial activity against Bacteroides ovatus; format: functional; in short: as §2
Neisseria gonorrhoeae = assay: Antibacterial activity against Neisseria gonorrhoeae; format: functional
In short: (§4)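 MIC by broth microdilution in gonococcal broth, incubated at 35°C in 5% CO2. Reported as MIC range, MIC50 and MIC90.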

Moraxella catarrhalis = assay: Antibacterial activity against beta-lactamase negative Moraxella catarrhalis; format: functional
[3] = system: Parabacteroides distasonis; assay: Antimicrobial activity against Bacteroides distasonis; format: functional
In short: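 Anaerobic broth microdilution MIC following CLSI guidelines, in supplemented Brucella broth. Incubated at 35°C in a chamber under 5% CO2, 5% H2 and 90% N2. Read after 48 h.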

Morganella morganii = assay: Antibacterial activity against Morganella morganii; format: functional; in short: as §1
Staphylococcus aureus [4] = assay: Antibacterial efficacy against ciprofloxacin and methicillin-resistant Staphylococcus aureus SA2017 infected orally dosed CD1 mouse model; format: functional
In short: (§5)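 Sepsis model in female CD1 mice (6–8 weeks, 18–22 g). Lethal i.p. challenge (0.5 ml) at ≥100 median lethal doses. Streptococci were given in Todd-Hewitt broth; other organisms were given with 20% hog gastric mucin. A single oral gavage dose (0.5 ml, in 0.5% methylcellulose) was given at the time of challenge. The PD50 (mg/kg) was calculated by probit analysis.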

Pseudomonas aeruginosa = assay: Antibacterial activity against Pseudomonas aeruginosa; format: functional; in short: as §1
Cutibacterium acnes = assay: Antibacterial activity against Propionibacterium acnes; format: functional
[5] = system: Peptostreptococcus anaerobius; assay: Antibacterial activity against Peptostreptococcus anaerobius; format: functional; in short: as §2
Serratia marcescens = assay: Antibacterial activity against Serratia marcescens; format: functional; in short: as §1
Streptococcus pyogenes = assay: Antibacterial efficacy against Streptococcus pyogenes C203 infected orally dosed CD1 mouse model; format: functional; conditions: C203, po; in short: as §5
Enterococcus faecium = assay: Antibacterial activity against Enterococcus faecium; format: functional; in short: as §3
Enterobacter cloacae = assay: Antibacterial activity against Enterobacter cloacae; format: functional; in short: as §1
Streptococcus mitis = assay: Antibacterial activity against Streptococcus mitis; format: functional
In short: (§6)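 Broth microdilution MIC following CLSI guidelines, in cation-adjusted Mueller-Hinton broth with 3% lysed horse blood. Plates incubated at 35°C. Clinical isolates and reference strains, with identity confirmed by standard microbiological methods.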

Klebsiella pneumoniae = assay: Antibacterial activity against beta-lactamase positive Klebsiella pneumoniae; format: functional
In short: (§7)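 MIC by CLSI broth microdilution for nonfastidious organisms, in cation-adjusted Mueller-Hinton broth incubated at 35°C.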

Prevotella corporis = assay: Antibacterial activity against Prevotella corporis; format: functional; in short: as §2
Legionella pneumophila = assay: Antibacterial activity against Legionella pneumophila; format: functional
In short: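 Broth microdilution MIC per CLSI guidelines, run in buffered yeast extract α-ketoglutarate broth at 35°C and read after 48 h.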

Staphylococcus aureus [6] = assay: Antibacterial activity against oxacillin-susceptible Staphylococcus aureus; format: functional; in short: as §7
Haemophilus influenzae = assay: Antibacterial activity against beta-lactamase positive Haemophilus influenzae; format: functional
In short: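 Broth microdilution MIC following CLSI guidelines, in Haemophilus test medium at 35°C.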

Neisseria meningitidis = assay: Antibacterial activity against Neisseria meningitidis; format: functional; in short: as §4
Shigella sonnei = assay: Antibacterial activity against Shigella sonnei; format: functional; in short: as §1
Streptococcus salivarius = assay: Antibacterial activity against Streptococcus salivarius; format: functional; in short: as §6
Prevotella bivia = assay: Antibacterial activity against Prevotella bivia; format: functional; in short: as §2
Staphylococcus aureus [7] = assay: Antibacterial efficacy against methicillin-resistant Staphylococcus aureus SA1417 infected orally dosed CD1 mouse model; format: functional; in short: as §5
Staphylococcus aureus [8] = assay: Antibacterial efficacy against methicillin-susceptible Staphylococcus aureus UC76 infected orally dosed CD1 mouse model; format: functional; conditions: UC76, po; in short: as §5
Proteus mirabilis = assay: Antibacterial activity against Proteus mirabilis; format: functional; in short: as §1
[9] = system: Bacteroides thetaiotaomicron; assay: Antibacterial activity against Bacteroides thetaiotaomicron; format: functional; in short: as §2
Prevotella buccae = assay: Antibacterial activity against Prevotella buccae; format: functional; conditions: Segatella buccae; in short: as §2
Streptococcus pneumoniae = assay: Antibacterial efficacy against Streptococcus pneumoniae SVI infected orally dosed CD1 mouse model; format: functional; conditions: po, read-out: PD50; in short: as §5
[10] = system: Fusobacterium necrophorum; assay: Antibacterial activity against Fusobacterium necrophorum; format: functional; in short: as §2
Enterococcus faecalis [11] = assay: Antibacterial efficacy against Enterococcus faecalis MGH2 infected orally dosed CD1 mouse model; format: functional; in short: as §5
Corynebacterium sp. = assay: Antibacterial activity against Corynebacterium sp.; format: functional
In short: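 Broth microdilution MIC following CLSI guidelines, in cation-adjusted Mueller-Hinton broth containing 3% lysed horse blood, incubated at 35°C. Clinical isolates with identity confirmed. Reported as MIC range, MIC50 and MIC90.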

Finegoldia magna = assay: Antibacterial activity against Peptostreptococcus magnus; format: functional; in short: as §2
Enterococcus faecalis [12] = assay: Antibacterial activity against beta-lactamase positive Enterococcus faecalis; format: functional; in short: as §7
Streptococcus equinus = assay: Antibacterial activity against Streptococcus bovis; format: functional; in short: as §6

For `C[C@H]1COc2c(N3CCN(C)CC3)c(F)cc3c(=O)c(C(=O)O)cn1c23.C[C@H]1COc2c(N3CCN(C)CC3)c(F)cc3c(=O)c(C(=O)O)cn1c23.O` [LEVOFLOXACIN], the MIC50 (Salmonella typhimurium) was 0.03 µg/mL, the MIC90 (Salmonella typhimurium) was 0.06 µg/mL and the MIC50 (Hoylesella oralis) was 1 µg/mL. The MIC90 (Hoylesella oralis) was 2 µg/mL, the MIC50 (Enterococcus faecalis [1]) was 16 µg/mL and the MIC90 (Enterococcus faecalis [1]) was 32 µg/mL. For the same compound, the MIC50 [2] was 8 µg/mL, the MIC90 [2] was 64 µg/mL and the MIC50 (Bacteroides ovatus) was 8 µg/mL. For the same compound, the MIC90 (Bacteroides ovatus) was 32 µg/mL, the MIC50 (Neisseria gonorrhoeae) was 0.008 µg/mL and the MIC90 (Neisseria gonorrhoeae) was 0.008 µg/mL. It also gave an MIC50 (Moraxella catarrhalis) of 0.03 µg/mL, an MIC90 (Moraxella catarrhalis) of 0.06 µg/mL and an MIC50 [3] of 8 µg/mL. It also gave an MIC90 [3] of 32 µg/mL, an MIC50 (Morganella morganii) of 0.125 µg/mL and an MIC90 (Morganella morganii) of 16 µg/mL. The MIC (Staphylococcus aureus [4]) was 8 µg/mL, the MIC50 (Pseudomonas aeruginosa) was 1 µg/mL and the MIC90 (Pseudomonas aeruginosa) was 64 µg/mL. For the same compound, the MIC50 (Cutibacterium acnes) was 2 µg/mL, the MIC90 (Cutibacterium acnes) was 64 µg/mL and the MIC [5] was 0.125 µg/mL. For the same compound, the MIC50 (Serratia marcescens) was 0.125 µg/mL, the MIC90 (Serratia marcescens) was 4 µg/mL and the MIC (Streptococcus pyogenes) was 0.5 µg/mL. It also gave an ED50 (Streptococcus pyogenes; read-out: PD50) of 17.7 mg/kg, an MIC50 (Enterococcus faecium) of 32 µg/mL and an MIC90 (Enterococcus faecium) of 64 µg/mL. The MIC50 (Enterobacter cloacae) was 0.06 µg/mL, the MIC90 (Enterobacter cloacae) was 1 µg/mL and the MIC50 (Streptococcus mitis) was 1 µg/mL. It also gave an MIC90 (Streptococcus mitis) of 1 µg/mL, an MIC50 (Klebsiella pneumoniae) of 0.5 µg/mL and an MIC90 (Klebsiella pneumoniae) of 32 µg/mL. It also gave an MIC50 (Prevotella corporis) of 1 µg/mL, an MIC90 (Prevotella corporis) of 2 µg/mL and an MIC50 (Legionella pneumophila) of 0.008 µg/mL. It also gave an MIC90 (Legionella pneumophila) of 0.015 µg/mL, an MIC50 (Staphylococcus aureus [6]) of 0.25 µg/mL and an MIC90 (Staphylococcus aureus [6]) of 0.25 µg/mL. It also gave an MIC50 (Haemophilus influenzae) of 0.008 µg/mL, an MIC90 (Haemophilus influenzae) of 0.015 µg/mL and an MIC50 (Neisseria meningitidis) of 0.008 µg/mL. It also gave an MIC90 (Neisseria meningitidis) of 0.008 µg/mL, an MIC50 (Shigella sonnei) of 0.03 µg/mL and an MIC90 (Shigella sonnei) of 0.06 µg/mL. For the same compound, the MIC50 (Streptococcus salivarius) was 1 µg/mL, the MIC90 (Streptococcus salivarius) was 1 µg/mL and the MIC50 (Prevotella bivia) was 1 µg/mL. It also gave an MIC90 (Prevotella bivia) of 2 µg/mL, an MIC (Staphylococcus aureus [7]) of 0.25 µg/mL and an MIC (Staphylococcus aureus [8]) of 0.125 µg/mL. For the same compound, the ED50 (Staphylococcus aureus [8]; read-out: PD50) was 4.6 mg/kg, the MIC50 (Proteus mirabilis) was 0.125 µg/mL and the MIC90 (Proteus mirabilis) was 2 µg/mL. For the same compound, the MIC50 [9] was 8 µg/mL, the MIC90 [9] was 32 µg/mL and the MIC50 (Prevotella buccae) was 1 µg/mL. It also gave an MIC90 (Prevotella buccae) of 2 µg/mL, an ED50 (Streptococcus pneumoniae) of 69 mg/kg and an MIC [10] of 0.03 µg/mL. The MIC (Enterococcus faecalis [11]) was 1 µg/mL, the MIC50 (Corynebacterium sp.) was 0.5 µg/mL and the MIC90 (Corynebacterium sp.) was 32 µg/mL. For the same compound, the MIC (Finegoldia magna) was 0.125 µg/mL, the MIC (Enterococcus faecalis [12]) was 0.5 µg/mL and the MIC50 (Streptococcus equinus) was 2 µg/mL. It also gave an MIC90 (Streptococcus equinus) of 2 µg/mL.
